Publication PMC12778361 (Chemical Science, 2025)
Where two headings read alike, the source gives them in different places.

Columns and labels:
[1] = 1 M HCl, 298 K; cited from earlier work
[2] = T1-weighted phantom images at 7 T in mouse serum and PBS; assay type: physicochemical; conditions: 25 °C, 0.3 mM in mouse serum
Summary of the method: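 T1-weighted phantoms of Gd3+ complex in mouse blood serum were imaged at 7 T. A clinical Gd3+ agent and serum alone served as comparators. A spin echo sequence was used, TE = 10 ms, TR = 400 ms, and signal intensities were read.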

[3] = cited from earlier work

SMILES	kobs dissociation rate constant [1]	t1/2 dissociation half-life [1]	signal intensity, T1-weighted phantom [2]	r1 relaxivity ([3]; 20 MHz, 25 °C)	kex^298 water exchange rate ([3]; SAP isomer)	ΔH≠ ([3]; SAP isomer)	ΔS≠ ([3]; SAP isomer)	kex^298 water exchange rate ([3]; TSAP isomer)	ΔH≠ ([3]; TSAP isomer)	τR^298 rotational correlation time [3]
O=C([O-])CN1CCN(CC(=O)[O-])CCN(CC(=O)O)CCN(CC(=O)[O-])CC1.[Gd+3] [GdDOTA]	1.8e-06 s⁻¹	6418 min	3.97 × 10^4							
O=C([O-])CN1CCNCCN(CC(=O)[O-])CCN(CC(=O)[O-])CC1.[Gd+3] [GdDO3A]	0.023 s⁻¹	0.5 min								
CC(O)CN1CCN(CC(=O)[O-])CCN(CC(=O)[O-])CCN(CC(=O)[O-])CC1.[Gd+3] (centres unmarked) [GdHPDO3A]	0.00026 s⁻¹	44 min		4.6 mM⁻¹ s⁻¹	1.56 10^6 s^−1	12.7 kcal/mol	+52 kJ mol^−1 K^−1	112 10^6 s^−1	3.59 kcal/mol	65 ps
